Assay results reported in ChEMBL document CHEMBL2407002, “Simplification of antitumoral phenanthroindolizidine alkaloids: short synthesis of cytotoxic indolizidinone and pyrrolidine analogs” (2013).
Calls of active or inactive are those of the source. The rule behind the calls is not given here.

Legend:
SH-SY5Y [1] = assay: Cytotoxicity against human SH-SY5Y cells assessed as cell mortality at 10 uM after 24 hrs by trypan blue exclusion assay; assay type: functional, cell-based
Outline: (§1)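 Pyrrolidine series: MCF-7 in DMEM and SHSY-5Y in DMEM/F12 with 10% FBS, grown to 70% confluence. Compounds in DMSO (0.05%) were added at 10 µM for 24 h or 30 µM for 48 h, with DMSO (0.05%) vehicle controls for the same period. Mortality was derived from trypan blue counts. Data are mean ± SEM of 5-6 assays, analysed by one-way ANOVA followed by Student's t test versus vehicle.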

MCF7 [2] = assay: Cytotoxicity against human MCF7 cells assessed as cell mortality at 10 uM after 24 hrs by trypan blue exclusion assay; assay type: functional, cell-based; outline: as §1
SH-SY5Y [3] = assay: Cytotoxicity against human SH-SY5Y cells assessed as cell mortality at 30 uM after 48 hrs by trypan blue exclusion assay; assay type: functional, cell-based; outline: as §1
MCF7 [4] = assay: Cytotoxicity against human MCF7 cells assessed as cell mortality at 30 uM after 48 hrs by trypan blue exclusion assay relative to control; assay type: functional
Outline: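 MCF-7 cells were cultured in DMEM + 10% FBS to 70% confluence. Compound was dissolved in DMSO (0.05%) and added to the medium for 48 h. Controls received 0.05% DMSO for the same period. Total cells, viable cells and mortality were calculated per compound and dose. Results are given as mean ± SEM of 5–6 assays, analysed by one-way ANOVA then Student's t test.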

MCF7 [5] = assay: Cytotoxicity against human MCF7 cells assessed as cell viability at 30 uM after 48 hrs by trypan blue staining-based assay; assay type: functional
Outline: (§2)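 Indolizidinone series: MCF-7 grown in DMEM phenol red and SHSY-5Y in DMEM/F12 Ham's, each with 10% FBS, at 37 °C under 5% CO2 to 80% confluence. About 10 × 10⁶ cells were seeded, grown 24 h, then exposed 24 or 48 h to vehicle (0.05% DMSO) or increasing compound concentrations in DMSO. Viable cells were counted by trypan blue staining on a Vi-Cell-XR analyzer.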

SH-SY5Y [6] = assay: Cytotoxicity against human SH-SY5Y cells assessed as cell viability at 30 uM after 48 hrs by trypan blue staining-based assay; assay type: functional; outline: as §2
MCF7 [7] = assay: Cytotoxicity against human MCF7 cells assessed as cytoplasm vacuolization at 30 uM; assay type: functional, cell-based; details: TDE = time-dependent effect
Outline: (§3)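 Cells were treated at 30 µM (0.05% DMSO vehicle controls) and examined microscopically over time, from 6 h up to 48 h. Changes scored were cell and nuclear volume, nucleolar refringency and cytoplasm vacuolization, compared with vehicle-treated cells.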

SH-SY5Y [8] = assay: Cytotoxicity against human SH-SY5Y cells assessed as change in cell morphology at 30 uM after 48 hrs; assay type: functional, cell-based; outline: as §3
MCF7 [9] = assay: Cytotoxicity against human MCF7 cells assessed as increase in cellular volume at 30 uM; assay type: functional, cell-based; details: TDE = time-dependent effect; outline: as §3
SH-SY5Y [10] = assay: Cytotoxicity against human SH-SY5Y cells after 24 to 48 hrs by trypan blue exclusion assay; assay type: functional, cell-based; outline: as §2
MCF7 [11] = assay: Cytotoxicity against human MCF7 cells after 24 to 48 hrs by trypan blue exclusion assay; assay type: functional, cell-based; outline: as §2
MCF7 [12] = assay: Cytotoxicity against human MCF7 cells assessed as increase in nuclear volume at 30 uM; assay type: functional, cell-based; details: TDE = time-dependent effect; outline: as §3
MCF7 [13] = assay: Cytotoxicity against human MCF7 cells assessed as nucleolar refringency at 30 uM; assay type: functional, cell-based; details: TDE = time-dependent effect; outline: as §3
MCF7 [14] = assay: Cytotoxicity against human MCF7 cells assessed as cell death at 30 uM after 48 hrs by trypan blue staining-based assay relative to control; assay type: functional
Outline: (§4)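 Cells grown at 37 °C, 5% CO2 to 80% confluence: MCF-7 in phenol red DMEM + 10% FBS, SH-SY5Y in DMEM/F12 Ham's + 10% FBS. About 10 × 10⁶ cells were seeded and grown 24 h, then exposed 48 h to compound in […] or to vehicle (0.05% DMSO). Viable cells were counted by trypan blue staining on an automated analyzer. Compared with vehicle.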

[15] = Cytotoxicity against human SH-SY5Y cells assessed as cell death at 30 uM after 48 hrs by trypan blue staining-based assay relative to control; assay type: functional; outline: as §4
MCF7 [16] = assay: Cytotoxicity against human MCF7 cells assessed as change in cell morphology at 30 uM after 48 hrs; assay type: functional, cell-based; outline: as §3

Structure (SMILES): O=C(C[C@H]1C[C@@H](O)CN1C(=O)Cc1ccccc1)c1ccco1
- Activity (SH-SY5Y [1]): Active
- Activity (MCF7 [2]): Active
- Activity (SH-SY5Y [3]): Active
- Activity (MCF7 [4]): Active

Structure (SMILES): Cn1cccc1C1=C(c2ccccc2)C(=O)N2C[C@H](O)C[C@@H]2C1
- Activity (MCF7 [5]): Active
- Activity (SH-SY5Y [6]): Active

Structure (SMILES): Cn1cccc1C(=O)CC1C[C@@H](O)CN1C(=O)Cc1ccccc1 (stereo not given in full)
- Activity (SH-SY5Y [1]): Active
- Activity (MCF7 [2]): Active
- Activity (SH-SY5Y [3]): Active
- Activity (MCF7 [4]): Active

Structure (SMILES): COc1ccc(C2=C(c3ccccc3)C(=O)N3C[C@H](O)C[C@H]3C2)cc1
- Activity (MCF7 [5]): Active
- Activity (SH-SY5Y [6]): Active

Structure (SMILES): O=C1C(c2ccccc2)=C(c2ccco2)C[C@H]2C[C@@H](O)CN12
- Activity (MCF7 [5]): Active

Structure (SMILES): O=C(C[C@H]1C[C@@H](O)CN1C(=O)Cc1ccccc1)c1ccc(-c2ccccc2)cc1
- Activity (MCF7 [7]): tde
- Activity (MCF7 [2]): Active
- Activity (SH-SY5Y [8]): Active
- Activity (MCF7 [9]): tde
- Activity (SH-SY5Y [10]): Dose-dependent effect
- Activity (MCF7 [4]): >=80%
- Activity (MCF7 [11]): Dose-dependent effect
- Activity (MCF7 [12]): tde
- Activity (MCF7 [13]): tde

Structure (SMILES): O=C1C(c2ccccc2)=C(c2ccccc2)C[C@H]2C[C@@H](O)CN12
- Activity (MCF7 [5]): Active

Structure (SMILES): COc1ccc(C(=O)CC2C[C@@H](O)CN2C(=O)Cc2ccccc2)cc1 (stereo not given in full)
- Activity (SH-SY5Y [1]): Active
- Activity (MCF7 [2]): Active
- Activity (SH-SY5Y [3]): Active
- Activity (MCF7 [4]): Active

Structure (SMILES): O=C1C(c2ccccc2)=C(c2ccccc2)C[C@@H]2C[C@@H](O)CN12
- Activity (MCF7 [5]): Active

Structure (SMILES): O=C(C[C@@H]1C[C@@H](O)CN1C(=O)Cc1ccccc1)c1ccco1
- Activity (SH-SY5Y [10]): Dose-dependent effect
- Activity (MCF7 [11]): Dose-dependent effect

Structure (SMILES): Cn1cccc1C1=C(c2ccccc2)C(=O)N2C[C@H](O)C[C@H]2C1
- Activity (MCF7 [5]): Active
- Activity (SH-SY5Y [6]): Active

Structure (SMILES): O=C1C(c2ccccc2)=C(c2ccco2)C[C@@H]2C[C@@H](O)CN12
- Activity (MCF7 [5]): Active
- Activity (SH-SY5Y [6]): Active

Structure (SMILES): O=C(C[C@@H]1C[C@@H](O)CN1C(=O)Cc1ccccc1)c1ccc(-c2ccccc2)cc1
- Activity (MCF7 [2]): Active
- Activity (SH-SY5Y [10]): Dose-dependent effect
- Activity (MCF7 [4]): >=80%
- Activity (MCF7 [11]): Dose-dependent effect

Structure (SMILES): O=C(CC1C[C@@H](O)CN1C(=O)Cc1ccccc1)c1ccco1 (stereo not given in full)
- Activity (SH-SY5Y [1]): Active
- Activity (MCF7 [2]): Active
- Activity (SH-SY5Y [3]): Active
- Activity (MCF7 [4]): Active

Structure (SMILES): O=C1C(c2ccccc2)=C(c2ccc3ccccc3c2)C[C@H]2C[C@@H](O)CN12
- Activity (MCF7 [5]): Active

Structure (SMILES): Cn1cccc1C(=O)C[C@@H]1C[C@@H](O)CN1C(=O)Cc1ccccc1
- Activity (SH-SY5Y [1]): Active
- Activity (MCF7 [2]): Active
- Activity (SH-SY5Y [3]): Active
- Activity (MCF7 [4]): Active

Structure (SMILES): O=C1C(c2ccccc2)=C(c2ccc(-c3ccccc3)cc2)C[C@@H]2C[C@@H](O)CN12
- Activity (MCF7 [5]): Active
- Activity (SH-SY5Y [6]): Active

Structure (SMILES): O=C(CC1C[C@@H](O)CN1C(=O)Cc1ccccc1)c1ccc(Br)cc1 (stereo not given in full)
- Activity (SH-SY5Y [1]): Active
- Activity (MCF7 [2]): Active
- Activity (SH-SY5Y [3]): Active
- Activity (MCF7 [4]): Active

Structure (SMILES): O=C1C(c2ccccc2)=C(c2ccc(-c3ccccc3)cc2)C[C@H]2C[C@@H](O)CN12
- Activity (MCF7 [14]): 80%
- Activity (MCF7 [5]): Active
- Activity (SH-SY5Y [8]): Active
- Activity (SH-SY5Y [6]): Active
- Activity [15]: 80%
- Activity (MCF7 [16]): Active

Structure (SMILES): O=C1C(c2ccccc2)=C(c2ccc(Br)cc2)C[C@@H]2C[C@@H](O)CN12
- Activity (MCF7 [5]): Active
- Activity (SH-SY5Y [6]): Active

Structure (SMILES): O=C1C(c2ccccc2)=C(c2ccc3ccccc3c2)C[C@@H]2C[C@@H](O)CN12
- Activity (MCF7 [5]): Active
- Activity (SH-SY5Y [6]): Active

Structure (SMILES): O=C1C(c2ccccc2)=C(c2ccc(Br)cc2)C[C@H]2C[C@@H](O)CN12
- Activity (MCF7 [5]): Active

Structure (SMILES): COc1ccc(C2=C(c3ccccc3)C(=O)N3C[C@H](O)C[C@@H]3C2)cc1
- Activity (MCF7 [5]): Active
